Results: ChEMBL document CHEMBL4715780, “Biological evaluation of tetracationic compounds based on two 1,4-diazabicyclo[2.2.2]octane moieties connected by different linkers” (Bioorg Med Chem, 2016)

Legend:
[1] = system: Pseudomonas aeruginosa; assay: Antibacterial activity against Pseudomonas aeruginosa ATCC 9027 assessed as bacterial growth inhibition by CLSI protocol based serial microdilution method; assay type: functional
[2] = system: Proteus vulgaris; assay: Antibacterial activity against Proteus vulgaris ATCC 6380 assessed as bacterial growth inhibition by CLSI protocol based serial microdilution method; assay type: functional
[3] = system: Proteus vulgaris; assay: Antibacterial activity against Proteus vulgaris ATCC 6380 assessed as concentration required to inhibit visible growth by CLSI protocol based serial microdilution method; assay type: functional
[4] = system: Citrobacter freundii; assay: Antibacterial activity against Citrobacter freundii ATCC 8090 assessed as concentration required to inhibit visible growth by CLSI protocol based serial microdilution method; assay type: functional
[5] = Cytotoxicity against human MCF7 cells assessed as reduction in cell viability measured after 24 hrs by MTT assay; assay type: cell-based
Procedure, shortened: (§1)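 HEK293T or MCF-7 cells in IMDM with 10% FBS, seeded at 20,000 per well and grown overnight. Compounds at […] in fresh medium for 24 h at 37 °C, 5% CO₂. MTT then added for 4 h, precipitate dissolved overnight in SDS-HCl, absorbance read at 570 nm. Viability expressed relative to untreated cells, giving CC₅₀. Duplicate wells, at least two independent repeats.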

[6] = system: Influenza A virus; assay: Antiviral activity against Influenza A virus (A/Puerto Rico/8/34 (H1N1) infected in MDCK cells assessed as decrease in viral titer preincubated for 1 hr followed by viral infection and cultivated for 48 hrs followed by supernatant transferred to chicken erythrocyte for 1 hr followed by measuring ability to cause positive hemagglutination; assay type: functional, organism-based; conditions: A/Puerto Rico/8/1934(H1N1)
Procedure, shortened: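 MDCK monolayers in MEM were pre-incubated with compound for 1 h at 37 °C, then infected with 10-fold virus dilutions (10⁻¹–10⁻⁶) and held 48 h at 37 °C, 5% CO₂. Supernatant was mixed with an equal volume of 1% chicken erythrocytes, 60 min at room temperature. Titre was taken from the highest dilution giving full agglutination (log₁₀ EID₅₀). Triplicate per concentration.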

[7] = Selectivity index, ratio of CC50 for HEK293T cells assessed as reduction in cell viability measured after 24 hrs by MTT assay to MIC for Enterococcus faecalis ATCC 51299 assessed as bacterial growth inhibition by CLSI protocol based serial microdilution method; assay type: toxicity; conditions: human, read-out: Selectivity Index
[8] = system: Candida albicans; assay: Antifungal activity against Candida albicans CEMTC 34 assessed as fungal growth inhibition by CLSI protocol based serial microdilution method; assay type: functional
Procedure, shortened: (§2)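 Candida albicans grown in Sabouraud dextrose broth with two-fold serial compound dilutions from water stocks; final inoculum about 5 × 10⁵ CFU/mL. Incubated at 37 °C with orbital shaking (580 rpm). MIC is the lowest concentration preventing growth, by absorbance at 595 nm. MFC is the lowest concentration with no visible growth. Duplicates in two separate experiments.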

[9] = Selectivity index, ratio of CC50 for HEK293T cells assessed as reduction in cell viability measured after 24 hrs by MTT assay to MIC for Escherichia coli ATCC 25922 assessed as bacterial growth inhibition by CLSI protocol based serial microdilution method; assay type: toxicity; conditions: human, read-out: Selectivity Index
[10] = system: Candida albicans; assay: Antifungal activity against Candida albicans CEMTC 34 assessed as concentration required to inhibit visible growth by CLSI protocol based serial microdilution method; assay type: functional; procedure, shortened: as §2
[11] = system: Enterococcus faecalis; assay: Antibacterial activity against Enterococcus faecalis ATCC 51299 assessed as concentration required to inhibit visible growth by CLSI protocol based serial microdilution method; assay type: functional
[12] = Selectivity index, ratio of CC50 for HEK293T cells assessed as reduction in cell viability measured after 24 hrs by MTT assay to MIC for Proteus vulgaris ATCC 6380 assessed as bacterial growth inhibition by CLSI protocol based serial microdilution method; assay type: toxicity; conditions: human, read-out: Selectivity Index
[13] = system: Escherichia coli; assay: Antibacterial activity against Escherichia coli ATCC 25922 assessed as concentration required to inhibit visible growth by CLSI protocol based serial microdilution method; assay type: functional
[14] = Selectivity index, ratio of CC50 for HEK293T cells assessed as reduction in cell viability measured after 24 hrs by MTT assay to MIC for Citrobacter freundii ATCC 8090 assessed as bacterial growth inhibition by CLSI protocol based serial microdilution method; assay type: toxicity; conditions: human, read-out: Selectivity Index
[15] = Cytotoxicity against MDCK cells assessed as cell death incubated for 48 hrs by MTT assay; assay type: cell-based, Canis lupus familiaris; conditions: dog
[16] = system: Citrobacter freundii; assay: Antibacterial activity against Citrobacter freundii ATCC 8090 assessed as bacterial growth inhibition by CLSI protocol based serial microdilution method; assay type: functional
[17] = system: Pseudomonas aeruginosa; assay: Antibacterial activity against Pseudomonas aeruginosa ATCC 9027 assessed as concentration required to inhibit visible growth by CLSI protocol based serial microdilution method; assay type: functional
[18] = Cytotoxicity against HEK293T cells assessed as reduction in cell viability measured after 24 hrs by MTT assay; assay type: cell-based, HEK-293T; conditions: human; procedure, shortened: as §1
[19] = system: Staphylococcus aureus; assay: Antibacterial activity against […] Staphylococcus aureus ATCC 25923 assessed as bacterial growth inhibition by CLSI protocol based serial microdilution method; assay type: functional
[20] = system: Staphylococcus aureus; assay: Antibacterial activity against […] Staphylococcus aureus ATCC 25923 assessed as concentration required to inhibit visible growth by CLSI protocol based serial microdilution method; assay type: functional
[21] = system: Enterococcus faecalis; assay: Antibacterial activity against Enterococcus faecalis ATCC 51299 assessed as bacterial growth inhibition by CLSI protocol based serial microdilution method; assay type: functional
[22] = Selectivity index, ratio of CC50 for HEK293T cells assessed as reduction in cell viability measured after 24 hrs by MTT assay to MIC for Candida albicans CEMTC 34 assessed as bacterial growth inhibition by CLSI protocol based serial microdilution method; assay type: toxicity; conditions: human, read-out: Selectivity Index
Procedure, shortened: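 SI = CC₅₀ (HEK293T) / MIC. HEK293T cells were seeded at 20,000/well overnight, then exposed to 10–250 µg/mL in IMDM with 10% FBS for 24 h. MTT was added for 4 h, solubilised with SDS-HCl, and read at 570 nm; duplicates, ≥2 independent runs. MIC came from two-fold dilutions in Sabouraud dextrose broth at ~5 × 10⁵ CFU/mL, 37 °C with shaking, read at 595 nm, in duplicate.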

[23] = Selectivity index, ratio of CC50 for HEK293T cells assessed as reduction in cell viability measured after 24 hrs by MTT assay to MIC for Staphylococcus aureus ATCC 25923 assessed as bacterial growth inhibition by CLSI protocol based serial microdilution method; assay type: toxicity; conditions: human, read-out: Selectivity Index
[24] = system: Escherichia coli; assay: Antibacterial activity against Escherichia coli ATCC 25922 assessed as bacterial growth inhibition by CLSI protocol based serial microdilution method; assay type: functional
[25] = system: Salmonella typhimurium; assay: Antibacterial activity against Salmonella enterica ATCC 14028 assessed as concentration required to inhibit visible growth by CLSI protocol based serial microdilution method; assay type: functional, Salmonella enterica subsp. enterica serovar Typhimurium
[26] = Selectivity index, ratio of CC50 for HEK293T cells assessed as reduction in cell viability measured after 24 hrs by MTT assay to MIC for Salmonella enterica ATCC 14028 assessed as bacterial growth inhibition by CLSI protocol based serial microdilution method; assay type: toxicity; conditions: human, read-out: Selectivity Index
[27] = Selectivity index, ratio of CC50 for HEK293T cells assessed as reduction in cell viability measured after 24 hrs by MTT assay to MIC for Pseudomonas aeruginosa ATCC 9027 assessed as bacterial growth inhibition by CLSI protocol based serial microdilution method; assay type: toxicity; conditions: human, read-out: Selectivity Index
[28] = system: Salmonella typhimurium; assay: Antibacterial activity against Salmonella enterica ATCC 14028 assessed as bacterial growth inhibition by CLSI protocol based serial microdilution method; assay type: functional, Salmonella enterica subsp. enterica serovar Typhimurium
[29] = Selectivity index, ratio of CC50 for MDCK cells to EC50 for Influenza A virus (A/Puerto Rico/8/34 (H1N1)) infected in MDCK cells; assay type: toxicity, cell-based; conditions: dog, read-out: Ratio CC50/EC50
Procedure, shortened: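 Ratio of CC₅₀ to EC₅₀, both in MDCK cells, with cytotoxicity run in parallel with the antiviral assay. EC₅₀ is the concentration halving virus production (0.3 log₁₀ EID₅₀ titre drop). It was obtained after 1 h compound pre-incubation, infection, 48 h at 37 °C, and hemagglutination read-out with 1% chicken erythrocytes.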

| Compound | MIC [1] [µg/mL] | MIC [2] [µg/mL] | MBC [3] [µg/mL] | MBC [4] [µg/mL] | CC50 at 24 h [5] [µg/mL] | EC50 [6] [µg/mL] | selectivity ratio at 24 h [7] | MIC [8] [µg/mL] | selectivity ratio at 24 h [9] | MFC [10] [µg/mL] | MBC [11] [µg/mL] | selectivity ratio at 24 h [12] | MBC [13] [µg/mL] | selectivity ratio at 24 h [14] | CC50 at 48 h [15] [µg/mL] | MIC [16] [µg/mL] | MBC [17] [µg/mL] | CC50 at 24 h [18] [µg/mL] | MIC [19] [µg/mL] | MBC [20] [µg/mL] | further results |
| --- | --- | --- | --- | --- | --- | --- | --- | --- | --- | --- | --- | --- | --- | --- | --- | --- | --- | --- | --- | --- | --- |
| CCCCCCCCCCCC[N+]12CC[N+](CCCC[N+]34CC[N+](CCCCCCCCCCCC)(CC3)CC4)(CC1)CC2 | 1.6 | 25 | > 100 | 1.6 | 4 | > 3 | 3 | 6.3 | 3 | 6.3 | 1.6 | < 1 | 3.1 | 3 | 6.8 | 1.6 | 3.1 | 4 | 0.6 | 1.2 | MIC [21]: 1.6 µg/mL; selectivity ratio at 24 h [22]: < 1; selectivity ratio at 24 h [23]: 7; MIC [24]: 1.6 µg/mL; MBC [25]: 3.1 µg/mL; selectivity ratio at 24 h [26]: 3; selectivity ratio at 24 h [27]: 3; MIC [28]: 1.6 µg/mL; selectivity ratio [29]: < 2 |
| CCCCCCCCCCCC[N+]12CC[N+](C/C=C/C[N+]34CC[N+](CCCCCCCCCCCC)(CC3)CC4)(CC1)CC2 | 1.6 | 100 | > 100 | 3.1 | 8 | 2.6 | 6 | 12.5 | 3 | 12.5 | 1.6 | < 1 | 3.1 | 6 | 6.8 | 1.6 | 3.1 | 10 | 1.2 | 1.6 | MIC [21]: 1.6 µg/mL; selectivity ratio at 24 h [22]: < 1; selectivity ratio at 24 h [23]: 8; MIC [24]: 3.1 µg/mL; MBC [25]: 3.1 µg/mL; selectivity ratio at 24 h [26]: 6; selectivity ratio at 24 h [27]: 6; MIC [28]: 16 µg/mL; selectivity ratio [29]: 3 |
| CCCCCCCCCCCC[N+]12CC[N+](CC#CC[N+]34CC[N+](CCCCCCCCCCCC)(CC3)CC4)(CC1)CC2 | 3.1 | 100 | > 100 | 12 | 23 | > 3 | 14 | 12.5 | 4 | 12.5 | 3.1 | < 1 | 12.5 | 4 | 4 | 6.3 | 12.5 | 22 | 1.6 | 3.1 | MIC [21]: 1.6 µg/mL; selectivity ratio at 24 h [22]: 2; selectivity ratio at 24 h [23]: 14; MIC [24]: 63 µg/mL; MBC [25]: 12.5 µg/mL; selectivity ratio at 24 h [26]: 4; selectivity ratio at 24 h [27]: 7; MIC [28]: 6.3 µg/mL; selectivity ratio [29]: < 1 |
| CCCCCCCCCCCC[N+]12CC[N+](Cc3cccc(C[N+]45CC[N+](CCCCCCCCCCCC)(CC4)CC5)c3)(CC1)CC2 | 1.6 | 25 | 25 | 3.1 | 17 | 1.3 | 10 | 12.5 | 10 | 12.5 | 1.6 | < 1 | 3.1 | 10 | 8.4 | 1.6 | 3.1 | 16 | 0.6 | 1.6 | MIC [21]: 1.6 µg/mL; selectivity ratio at 24 h [22]: 1; selectivity ratio at 24 h [23]: 27; MIC [24]: 1.6 µg/mL; MBC [25]: 3.1 µg/mL; selectivity ratio at 24 h [26]: 10; selectivity ratio at 24 h [27]: 10; MIC [28]: 1.6 µg/mL; selectivity ratio [29]: 6 |
| CCCCCCCCCCCC[N+]12CC[N+](Cc3ccc(C[N+]45CC[N+](CCCCCCCCCCCC)(CC4)CC5)cc3)(CC1)CC2 | 6.3 | 12.5 | 25 | 3.1 | 16 | 1 | 10 | 12.5 | 10 | 12.5 | 1.6 | 1 | 3.1 | 10 | 2.9 | 1.6 | 12.5 | 16 | 0.6 | 1.2 | MIC [21]: 1.6 µg/mL; selectivity ratio at 24 h [22]: 1; selectivity ratio at 24 h [23]: 27; MIC [24]: 1.6 µg/mL; MBC [25]: 3.1 µg/mL; selectivity ratio at 24 h [26]: 10; selectivity ratio at 24 h [27]: 3; MIC [28]: 1.6 µg/mL; selectivity ratio [29]: 3 |
